Calls of active or inactive are those of the source. No cut-off for these calls is given here.
How the values were obtained:
[1] = Clearance in human liver microsomes in presence of NADPH; format: ADME, Microsome
Summary of the method: (§1)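 Stability in human and mouse liver microsomes incubated with an NADPH regenerating system; half-life (min) and hepatic clearance (mL/min/kg) determined.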

[2] = Half life in human liver microsomes in presence of NADPH; format: ADME, Microsome; summary of the method: as §1
[3] = Half life in mouse liver microsomes in presence of NADPH; format: ADME, Microsome; summary of the method: as §1
[4] = Clearance in mouse liver microsomes in presence of NADPH; format: ADME, Microsome; summary of the method: as §1
[5] = molecular target: T1, NACHT, LRR and PYD domains-containing protein 3 (Homo sapiens, UniProt Q96P20); assay: Inhibition of NLRP3 inflammasome (unknown origin) activation in LPS-primed bone marrow derived macrophage cells at 10 uM in presence of mono sodium urate relative to control
T1 sequence (Q96P20 whole entry, the tested form may be a part): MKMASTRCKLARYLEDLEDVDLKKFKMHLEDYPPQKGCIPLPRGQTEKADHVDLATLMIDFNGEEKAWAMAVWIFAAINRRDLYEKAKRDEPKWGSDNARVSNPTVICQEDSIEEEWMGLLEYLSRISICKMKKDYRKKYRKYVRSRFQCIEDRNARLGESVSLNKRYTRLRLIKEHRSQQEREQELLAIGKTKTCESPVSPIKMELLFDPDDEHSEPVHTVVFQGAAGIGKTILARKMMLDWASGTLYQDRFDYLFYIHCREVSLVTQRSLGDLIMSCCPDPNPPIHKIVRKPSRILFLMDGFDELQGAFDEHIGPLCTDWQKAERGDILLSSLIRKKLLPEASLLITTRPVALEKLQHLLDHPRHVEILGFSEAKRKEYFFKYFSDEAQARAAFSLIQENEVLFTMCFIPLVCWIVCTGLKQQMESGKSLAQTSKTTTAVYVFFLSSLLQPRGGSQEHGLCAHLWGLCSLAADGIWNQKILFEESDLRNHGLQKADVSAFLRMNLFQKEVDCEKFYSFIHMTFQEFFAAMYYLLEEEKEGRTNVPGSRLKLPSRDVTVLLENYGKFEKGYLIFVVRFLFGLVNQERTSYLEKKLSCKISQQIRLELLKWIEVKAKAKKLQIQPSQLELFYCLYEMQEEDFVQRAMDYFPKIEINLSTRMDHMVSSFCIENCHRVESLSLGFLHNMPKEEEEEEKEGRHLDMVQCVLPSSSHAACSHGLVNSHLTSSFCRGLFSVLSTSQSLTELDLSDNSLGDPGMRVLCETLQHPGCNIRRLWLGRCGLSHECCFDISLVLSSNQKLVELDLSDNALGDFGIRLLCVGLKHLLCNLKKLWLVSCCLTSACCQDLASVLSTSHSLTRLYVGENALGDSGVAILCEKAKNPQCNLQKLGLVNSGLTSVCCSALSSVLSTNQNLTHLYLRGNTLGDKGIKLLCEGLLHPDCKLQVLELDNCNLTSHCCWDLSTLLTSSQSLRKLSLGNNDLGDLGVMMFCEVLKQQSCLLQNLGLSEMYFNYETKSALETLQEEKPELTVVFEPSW

[6] = molecular target: Cystic fibrosis transmembrane conductance regulator (Homo sapiens) (UniProt P13569); assay: Inhibition of CFTR in human HT-29 cells assessed as effect on intracellular chloride efflux at 20 uM relative to control; format: cell-based
Cystic fibrosis transmembrane conductance regulator (Homo sapiens), sequence (P13569 whole entry, looked up, the tested form may be a part): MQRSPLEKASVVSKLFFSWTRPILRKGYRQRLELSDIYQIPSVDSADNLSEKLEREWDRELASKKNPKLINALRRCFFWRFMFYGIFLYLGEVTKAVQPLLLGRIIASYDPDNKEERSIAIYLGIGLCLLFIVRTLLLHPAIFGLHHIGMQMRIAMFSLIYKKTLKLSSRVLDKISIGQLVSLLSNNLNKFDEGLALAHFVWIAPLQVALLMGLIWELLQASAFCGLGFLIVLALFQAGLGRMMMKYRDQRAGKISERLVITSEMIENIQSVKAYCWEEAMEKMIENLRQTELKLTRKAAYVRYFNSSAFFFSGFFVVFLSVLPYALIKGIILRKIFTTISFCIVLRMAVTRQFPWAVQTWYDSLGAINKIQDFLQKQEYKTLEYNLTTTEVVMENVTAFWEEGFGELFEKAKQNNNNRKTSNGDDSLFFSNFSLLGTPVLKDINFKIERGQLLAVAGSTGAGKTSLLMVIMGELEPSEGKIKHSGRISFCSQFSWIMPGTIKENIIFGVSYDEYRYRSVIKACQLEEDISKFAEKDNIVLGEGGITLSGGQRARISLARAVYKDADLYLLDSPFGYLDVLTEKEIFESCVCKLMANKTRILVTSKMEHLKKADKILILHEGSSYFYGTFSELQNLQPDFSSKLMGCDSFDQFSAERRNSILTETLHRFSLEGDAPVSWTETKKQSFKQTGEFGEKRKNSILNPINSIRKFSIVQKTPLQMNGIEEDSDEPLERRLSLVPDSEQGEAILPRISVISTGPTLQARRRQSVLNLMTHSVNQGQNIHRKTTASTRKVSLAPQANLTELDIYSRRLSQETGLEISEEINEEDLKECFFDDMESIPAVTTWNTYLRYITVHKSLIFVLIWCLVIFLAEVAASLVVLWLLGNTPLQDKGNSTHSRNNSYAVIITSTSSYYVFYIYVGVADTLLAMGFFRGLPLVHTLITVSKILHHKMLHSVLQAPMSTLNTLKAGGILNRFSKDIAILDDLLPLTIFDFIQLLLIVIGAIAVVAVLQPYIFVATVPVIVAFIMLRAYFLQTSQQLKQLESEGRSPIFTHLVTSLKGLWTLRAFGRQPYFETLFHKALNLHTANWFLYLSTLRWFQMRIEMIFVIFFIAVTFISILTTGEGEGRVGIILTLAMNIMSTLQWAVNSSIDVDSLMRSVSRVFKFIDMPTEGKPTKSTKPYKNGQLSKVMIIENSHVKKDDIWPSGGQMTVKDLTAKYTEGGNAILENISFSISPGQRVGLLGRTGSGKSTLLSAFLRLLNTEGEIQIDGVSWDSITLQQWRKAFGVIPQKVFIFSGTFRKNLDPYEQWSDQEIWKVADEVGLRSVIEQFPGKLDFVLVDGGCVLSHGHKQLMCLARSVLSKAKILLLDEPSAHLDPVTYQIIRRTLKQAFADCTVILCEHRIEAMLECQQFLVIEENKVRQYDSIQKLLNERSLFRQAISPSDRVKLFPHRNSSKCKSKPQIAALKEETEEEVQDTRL

[7] = molecular target: T1, NACHT, LRR and PYD domains-containing protein 3; assay: Inhibition of NLRP3 inflammasome (unknown origin) activation in LPS-primed bone marrow derived macrophage cells assessed as effect on IL-1beta production in presence of nigericin by ELISA
Summary of the method: (§2)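 BMDMs pretreated with varied doses of compound, then LPS-primed and stimulated with nigericin; IL-1β in supernatant by ELISA, normalized to DMSO-treated control; IC50 given as mean ± SD.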

Homo sapiens = species on record: Homo sapiens; assay: Selectivity index, ratio of inhibition of NLRP3 inflammasome (unknown origin) activation in bone marrow derived macrophage cells at 10 uM to inhibition of CFTR in human HT-29 cells at 20 uM; format: cell-based
Summary of the method: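 Selectivity index: % NLRP3 inhibition in BMDMs at 10 μM divided by % CFTR inhibition in HT29 cells at 20 μM.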

[8] = molecular target: T1, NACHT, LRR and PYD domains-containing protein 3; assay: Inhibition of NLRP3 inflammasome (unknown origin) activation in LPS-primed bone marrow derived macrophages assessed as inhibition of IL-1beta secretion at 5 uM in presence of mono sodium urate by ELISA; settings: TDE = time-dependent effect
Summary of the method: (§3)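 LPS-primed BMDMs treated with compound (5 μM) and stimulated with nigericin (10 µM), ATP (2.5 mM) or MSU (150 µg/mL), over a time course or at increasing agonist doses; secreted IL-1β by ELISA.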

[9] = molecular target: NLR family CARD domain-containing protein 4 (Homo sapiens) (UniProt Q9NPP4); assay: Inhibition of NLRC4 inflammasome (unknown origin) activation in bone marrow derived macrophages assessed as inhibition of Salmonella-induced IL-1beta secretion at 5 uM by ELISA
NLR family CARD domain-containing protein 4 (Homo sapiens), sequence (Q9NPP4 whole entry, the tested form may be a part): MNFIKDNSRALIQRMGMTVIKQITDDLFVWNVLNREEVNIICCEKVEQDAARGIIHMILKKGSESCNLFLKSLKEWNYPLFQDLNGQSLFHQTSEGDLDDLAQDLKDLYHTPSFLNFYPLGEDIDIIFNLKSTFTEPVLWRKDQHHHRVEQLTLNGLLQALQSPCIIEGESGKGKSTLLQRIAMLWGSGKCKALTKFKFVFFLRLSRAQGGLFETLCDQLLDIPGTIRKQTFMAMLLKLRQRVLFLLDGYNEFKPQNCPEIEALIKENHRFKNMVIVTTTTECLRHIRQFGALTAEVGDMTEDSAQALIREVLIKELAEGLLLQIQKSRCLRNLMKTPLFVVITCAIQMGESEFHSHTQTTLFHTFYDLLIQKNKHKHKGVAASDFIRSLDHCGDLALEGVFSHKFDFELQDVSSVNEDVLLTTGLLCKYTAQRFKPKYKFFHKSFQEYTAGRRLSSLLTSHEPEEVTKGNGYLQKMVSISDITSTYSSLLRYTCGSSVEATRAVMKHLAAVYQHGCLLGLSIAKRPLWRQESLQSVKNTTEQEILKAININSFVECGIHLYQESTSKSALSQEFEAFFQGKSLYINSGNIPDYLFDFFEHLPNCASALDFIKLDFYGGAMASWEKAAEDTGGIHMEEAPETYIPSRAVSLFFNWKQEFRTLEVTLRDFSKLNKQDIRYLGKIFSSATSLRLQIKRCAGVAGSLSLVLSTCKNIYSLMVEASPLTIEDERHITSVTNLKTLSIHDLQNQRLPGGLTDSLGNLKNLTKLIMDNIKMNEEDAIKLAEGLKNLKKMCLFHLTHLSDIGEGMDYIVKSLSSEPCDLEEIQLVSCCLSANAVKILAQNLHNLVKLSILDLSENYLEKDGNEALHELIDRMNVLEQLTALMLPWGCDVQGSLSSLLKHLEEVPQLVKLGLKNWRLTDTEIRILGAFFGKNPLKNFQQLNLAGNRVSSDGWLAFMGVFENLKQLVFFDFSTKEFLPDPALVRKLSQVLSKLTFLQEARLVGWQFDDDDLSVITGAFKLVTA
Summary of the method: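 LPS-primed BMDMs treated with compound (5 μM), then infected with Salmonella typhimurium for different times; supernatant IL-1β by ELISA.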

[10] = Oral bioavailability in Sprague-Dawley rat administered as single dose; format: ADME, organism-based; settings: in vivo
Summary of the method: (§4)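 Sprague-Dawley rats given a single intravenous or oral dose; pharmacokinetic parameters (half-life, AUC, bioavailability) derived from the plasma profile.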

[11] = molecular target: T1, NACHT, LRR and PYD domains-containing protein 3; assay: Inhibition of NLRP3 inflammasome (unknown origin) activation in LPS-primed bone marrow derived macrophages assessed as inhibition of IL-1beta secretion in presence of ATP by ELISA; summary of the method: as §3
[12] = molecular target: T1, NACHT, LRR and PYD domains-containing protein 3; assay: Inhibition of NLRP3 inflammasome (unknown origin) activation in bone marrow derived macrophage cells assessed as effect on nigericin-induced TNF-alpha secretion at 5 uM by ELISA
Summary of the method: (§5)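 LPS-primed BMDMs given compound (5 μM), then nigericin (10 µM), ATP (2.5 mM) or MSU (150 µg/mL); TNF-α in supernatant measured by ELISA.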

[13] = molecular target: T1, NACHT, LRR and PYD domains-containing protein 3; assay: Inhibition of NLRP3 inflammasome (unknown origin) activation in LPS-primed bone marrow derived macrophages assessed as inhibition of IL-1beta secretion in presence of mono sodium urate by ELSIA; summary of the method: as §3
Mus musculus [14] = species on record: Mus musculus; assay: Reversal of NLRP3 mediated metabolic disorder in mouse model of diabetes; format: functional, organism-based
Mus musculus [15] = assay: In vivo inhibition of NLRP3 inflammasome activation in mouse model of cryopyrin-associated auto-inflammatory syndrome; format: functional, organism-based
[16] = molecular target: T1, NACHT, LRR and PYD domains-containing protein 3; assay: Inhibition of NLRP3 inflammasome (unknown origin) activation in LPS-primed bone marrow derived macrophages assessed as inhibition of IL-1beta secretion at 5 uM in presence of nigericin by ELISA; settings: TDE = time-dependent effect; summary of the method: as §3
[17] = AUC in po or iv qd dosed Sprague-Dawley rat; format: ADME, organism-based; settings: in vivo; summary of the method: as §4
[18] = molecular target: T1, NACHT, LRR and PYD domains-containing protein 3; assay: Inhibition of NLRP3 inflammasome (unknown origin) activation in LPS-primed bone marrow derived macrophages assessed as inhibition of IL-1beta secretion at 5 uM in presence of ATP by ELISA; settings: TDE = time-dependent effect; summary of the method: as §3
[19] = molecular target: T1, NACHT, LRR and PYD domains-containing protein 3; assay: Inhibition of NLRP3 inflammasome (unknown origin) activation in LPS-primed bone marrow derived macrophages assessed as inhibition of IL-1beta secretion in presence of nigericin by ELISA; summary of the method: as §2
[20] = molecular target: T1, NACHT, LRR and PYD domains-containing protein 3; assay: Inhibition of NLRP3 inflammasome (unknown origin) activation in bone marrow derived macrophage cells assessed as effect on ATP-induced TNF-alpha secretion at 5 uM by ELISA; summary of the method: as §5
[21] = molecular target: T1, NACHT, LRR and PYD domains-containing protein 3; assay: Inhibition of NLRP3 inflammasome (unknown origin) activation in bone marrow derived macrophage cells assessed as effect on mono sodium urate-induced TNF-alpha secretion at 5 uM by ELISA; summary of the method: as §5
[22] = molecular target: T2, Interferon-inducible protein AIM2 (Homo sapiens) (UniProt O14862); assay: Inhibition of AIM2 inflammasome (unknown origin) activation in bone marrow derived macrophages assessed as inhibition of poly(dA:dT)-induced IL-1beta secretion at 5 uM by ELISA
T2 sequence (whole entry): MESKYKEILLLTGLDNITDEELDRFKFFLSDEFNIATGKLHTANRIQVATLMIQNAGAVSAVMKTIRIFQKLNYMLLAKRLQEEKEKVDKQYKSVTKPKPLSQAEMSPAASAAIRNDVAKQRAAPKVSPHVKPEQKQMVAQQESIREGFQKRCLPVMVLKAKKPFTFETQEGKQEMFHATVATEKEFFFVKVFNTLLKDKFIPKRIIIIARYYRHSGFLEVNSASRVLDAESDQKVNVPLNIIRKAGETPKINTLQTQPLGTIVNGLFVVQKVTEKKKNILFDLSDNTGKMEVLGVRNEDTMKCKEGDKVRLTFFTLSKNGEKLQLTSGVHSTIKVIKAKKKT
Summary of the method: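 LPS-primed BMDMs treated with compound (5 μM), then transfected with poly(dA:dT) (0.5 µg/ml) using Lipofectamine for various times; supernatant IL-1β by ELISA.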

| SMILES | CLhep predicted [1] [mL/min/kg] | half-life [2] [min] | half-life [3] [min] | CLhep predicted [4] [mL/min/kg] | inhibition [5] [%] | inhibition [6] [%] | IC50 [7] [µM] | other results |
| --- | --- | --- | --- | --- | --- | --- | --- | --- |
| CC(C)NCC(O)COc1cccc2ccccc12 (stereo not given) [PROPRANOLOL] | 15.3 | 15.6 | 1.7 | 86.6 |  |  |  |  |
| O=C(O)c1ccc(/C=C2\SC(=O)N(Cc3cccc(C(F)(F)F)c3)C2=O)cc1 |  |  |  |  | 67 | 23 | 5.96 |  |
| O=C(O)c1ccc(/C=C2\SC(=S)N(CCCc3cccc(C(F)(F)F)c3)C2=O)cc1 |  |  |  |  | 68 |  | 4.32 |  |
| O=C1/C(=C/c2ccc(-c3nnn[nH]3)cc2)SC(=S)N1CCCc1cccc(C(F)(F)F)c1 |  |  |  |  | 72 | > 10 | 4.85 |  |
| O=C1/C(=C/c2ccc(-c3nnn[nH]3)cc2)SC(=S)N1Cc1cccc(C(F)(F)F)c1 |  |  |  |  | 67 |  | 5.58 |  |
| O=C(O)c1ccc(/C=C2\SC(=S)N(Cc3cccnc3)C2=O)cc1 |  |  |  |  | 63 | > 10 | 6.27 |  |
| O=C(O)c1ccc(/C=C2\SC(=S)N(Cc3cccc(C(F)(F)F)c3)C2=O)cc1 | < 4.7 | > 145 | > 145 | < 20.7 | 83 |  | 2.4 | inhibition [8]: Tde; inhibition [9]: inactive; bioavailability [10]: 27%; inhibition [11]: Dose-dependent effect; inhibition [12]: inactive; inhibition [13]: Dose-dependent effect; Activity (Mus musculus [14]): Active; inhibition (Mus musculus [15]): Active; inhibition [16]: Tde; AUC [17]: 1930 ng·h/mL; inhibition [18]: Tde; inhibition [19]: Dose-dependent effect; inhibition [20]: inactive; inhibition [21]: inactive; inhibition [22]: inactive |

Further compounds by falling IC50 [7], results first:

| CLhep predicted [1] [mL/min/kg] | half-life [2] [min] | half-life [3] [min] | CLhep predicted [4] [mL/min/kg] | inhibition [5] [%] | inhibition [6] [%] | IC50 [7] [µM] | SMILES | other results |
| --- | --- | --- | --- | --- | --- | --- | --- | --- |
|  |  |  |  | 63 | > 10 | 3.52 | O=C(O)c1ccc(/C=C2\SC(=S)N(Cc3cccc(F)c3)C2=O)cc1 |  |
| 15.8 | 13.8 | 1.8 | 86.5 | 81 | 66 | 2.98 | CN1CCN(C(=O)c2ccc(/C=C3\SC(=S)N(c4cccc([N+](=O)[O-])c4)C3=O)cc2)CC1 | Selectivity Index (Homo sapiens): 1.23 |
| < 4.7 | > 145 | > 145 | < 20.7 | 81 | 74 | 2.74 | O=C(c1ccc(/C=C2\SC(=S)N(c3cccc(C(F)(F)F)c3)C2=O)cc1)N1CCOCC1 | Selectivity Index (Homo sapiens): 1.09 |
| 10.3 | 44.1 | 4 | 82.4 | 80 | 72 | 2.44 | O=C(c1ccc(/C=C2\SC(=S)N(c3cccc(C(F)(F)F)c3)C2=O)cc1)N1CCC(O)CC1 | Selectivity Index (Homo sapiens): 1.11 |

From ChEMBL document CHEMBL4627283, “Discovery and optimization of 4-oxo-2-thioxo-thiazolidinones as NOD-like receptor (NLR) family, pyrin domain-containing protein 3 (NLRP3) inhibitors” (Bioorg Med Chem Lett, 2020)
